In ChEMBL document CHEMBL1154956, “Stereospecific synthesis of oximes and oxime ethers of 3-azabicycles: A SAR study towards antimicrobial agents” (2010) one finds MIC90 data, which are given here for four molecules.

Each structure is given as a SMILES string. Values after ≈ are worked out from the molar mass of the structure shown.

Common to all, as to format: functional
One assay relates to Candida albicans. The experiment in a line: Antifungal activity against Candida albicans by NCCLS broth microdilution method. The method, boiled down:
(§1)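 MIC90 was taken as the lowest concentration that inhibited 90% of pathogen growth after incubation, reported in μg/mL. Broth dilution followed the NCCLS reference standards: M27-A for yeasts and the proposed standard for conidium-forming filamentous fungi. Fluconazole was the reference drug.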
For orientation: In broth dilution the organism is exposed to a series of concentrations in liquid medium.

A further assay deals with Staphylococcus aureus. The experiment in a line: Antibacterial activity against Staphylococcus aureus by NCCLS broth microdilution method.
The subject of a further assay is Klebsiella pneumoniae. The experiment in a line: Antibacterial activity against Klebsiella pneumoniae by NCCLS broth microdilution method.
The subject of another assay is Bacillus subtilis. The assay is described as follows: Antibacterial activity against Bacillus subtilis by NCCLS broth microdilution method.
The next assay has as its system Candida parapsilosis. The assay is described as follows: Antifungal activity against Candida parapsilosis by NCCLS broth microdilution method. The procedure, abridged:
as §1

For another assay, the system named is Cryptococcus neoformans. The experiment in a line: Antifungal activity against Cryptococcus neoformans by NCCLS broth microdilution method. The method, boiled down: as §1
In the next assay the test system is Pseudomonas aeruginosa. The assay is described as follows: Antibacterial activity against Pseudomonas aeruginosa by NCCLS broth microdilution method.
Another assay concerns Aspergillus niger. The experiment in a line: Antifungal activity against Aspergillus niger by NCCLS broth microdilution method. The procedure, abridged: as §1
Where [1] appears, read: Candida albicans, read-out: MIC90.
[2] abbreviates: Staphylococcus aureus, read-out: MIC90.
The mark [3] stands for this setting: Klebsiella pneumoniae, read-out: MIC90.
Setting [4] is: Bacillus subtilis, read-out: MIC90.
[5] abbreviates: Lodderomyces parapsilosis, read-out: MIC90.
[6] abbreviates: Cryptococcus neoformans, read-out: MIC90.
[7] abbreviates: Pseudomonas aeruginosa, read-out: MIC90.
[8] abbreviates: Aspergillus niger, read-out: MIC90.

As for `CC12CCCC(/C1=N\O)C(c1ccc(Cl)cc1)NC2c1ccc(Cl)cc1` (configuration not stated), the MIC90 in the assay with Candida albicans (setting [1]) is 32 µg/mL (≈ 82.2 µM); in the assay on Staphylococcus aureus (setting [2]), 64 µg/mL (≈ 164 µM); in the assay with Klebsiella pneumoniae (setting [3]), 16 µg/mL (≈ 41.1 µM); with Bacillus subtilis (setting [4]), more than 128 µg/mL; with Candida parapsilosis (setting [5]), 64 µg/mL (≈ 164 µM); with Cryptococcus neoformans (setting [6]), 32 µg/mL (≈ 82.2 µM). Moreover, the MIC90 in the assay with Pseudomonas aeruginosa (setting [7]) was more than 128 µg/mL; in the assay on Aspergillus niger (setting [8]) it was 64 µg/mL (≈ 164 µM).

As to `CC1CC2C(=NO)C(C1)C(c1ccccc1Cl)NC2c1ccccc1Cl` (stereo in doubt; 52a), the MIC90 against Candida albicans came to 16 µg/mL (≈ 41.1 µM); with Staphylococcus aureus (setting [2]) it was 16 µg/mL (≈ 41.1 µM); in the assay with Klebsiella pneumoniae (setting [3]), 32 µg/mL (≈ 82.2 µM); in the assay on Bacillus subtilis (setting [4]), 32 µg/mL (≈ 82.2 µM); in the assay on Candida parapsilosis (setting [5]), 32 µg/mL (≈ 82.2 µM); in the assay with Cryptococcus neoformans (setting [6]), 32 µg/mL (≈ 82.2 µM). In addition, the MIC90 in the assay on Pseudomonas aeruginosa is 32 µg/mL (≈ 82.2 µM); against Aspergillus niger it was more than 128 µg/mL.

For the molecule `CC12CCCC(/C1=N\O)C(c1cccc(Cl)c1)NC2c1cccc(Cl)c1` (configuration not stated), the MIC90 is 64 µg/mL (≈ 164 µM) with Candida albicans (setting [1]); 64 µg/mL (≈ 164 µM) in the assay on Staphylococcus aureus (setting [2]); 64 µg/mL (≈ 164 µM) with Klebsiella pneumoniae (setting [3]); more than 128 µg/mL in the assay on Bacillus subtilis (setting [4]); 64 µg/mL (≈ 164 µM) in the assay with Candida parapsilosis (setting [5]); 128 µg/mL (≈ 329 µM) in the assay with Cryptococcus neoformans (setting [6]). In addition, the MIC90 in the assay with Pseudomonas aeruginosa (setting [7]) and with Aspergillus niger (setting [8]) was more than 128 µg/mL throughout.

Turning to `CON=C1C2CC(C)CC1C(c1ccccc1Cl)NC2c1ccccc1Cl` (stereo in doubt; 58b), the MIC90 with Candida albicans was 4 µg/mL (≈ 9.92 µM); with Staphylococcus aureus, 8 µg/mL (≈ 19.8 µM); with Klebsiella pneumoniae it was 16 µg/mL (≈ 39.7 µM); against Bacillus subtilis, 32 µg/mL (≈ 79.3 µM); against Candida parapsilosis, 4 µg/mL (≈ 9.92 µM); with Cryptococcus neoformans it was 2 µg/mL (≈ 4.96 µM). In addition, the MIC90 against Pseudomonas aeruginosa was determined as 16 µg/mL (≈ 39.7 µM); against Aspergillus niger it was 2 µg/mL (≈ 4.96 µM).

The MIC90 is the lowest concentration that inhibits either 90% of growth or 90% of the strains tested, depending on the study.
